The source made the active and inactive calls.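 The calls were made as follows: active = growth inhibition above 25% in both replicates, a cutoff set 3 SD above the mean; inconclusive = above 25% in only one replicate; inactive = the rest.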
Test: S. cerevisiae growth inhibition in permissive medium (OD615), pilot counter-assay for S. cerevisiae lifespan shortening project, permissive growth control (AID 705)
Conditions: OD615, 24 h, at 10 µM, active compounds read high
How it was run: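 Test system: Saccharomyces cerevisiae strain carrying genetically modified DeaD replicative-lifespan system; buffer or medium: SC raffinose/galactose permissive medium; dosing: one dose 10 µM, DMSO 0.25% final; times: 24 h exposure, 30 °C; measured by: OD at 615 nm; read-out basis: growth inhibition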

Row | SMILES | growth inhibition
1 | CCOC(=O)c1cc(-c2ccc(C)o2)nn1CCC#N | -6.98% (inactive)
2 | Cc1cc(C)cc(N(CC(=O)NCc2ccco2)S(=O)(=O)c2c(C)noc2C)c1 | -22% (inactive)
3 | COc1ccc(OCCSc2ncnc3nc[nH]c23)cc1 | 2.66% (inactive)
4 | Cc1sc2ncnc(Sc3nnc4sc5ccccc5n34)c2c1C | 6.21% (inactive)
5 | CC(=O)Nc1nc2n(n1)C(c1ccccc1)C=C(c1ccccc1)N2 (stereo not given) | -7.58% (inactive)
6 | O=C(c1ccc(CS(=O)(=O)c2ccc(Br)cc2)o1)N1CCN(c2ncccn2)CC1 | -4.05% (inactive)
7 | CC(=O)c1cccc(NC(=O)c2cc(C(C)C)on2)c1 | -14.6% (inactive)
8 | Cc1ccccc1-c1noc(-c2cccs2)n1 | 8.34% (inactive)
9 | COc1ccc(OC)c(S(=O)(=O)Nc2ccc(OCC(=O)O)cc2)c1 | -9.87% (inactive)
10 | CC(=O)Nc1ccc(S(=O)(=O)Nc2cccc(C(=O)NC(C)(C)C)c2)cc1 | -5.5% (inactive)
11 | CCOC(=O)N1CCN(CC(=O)Nc2cc(OCC)ccc2OCC)CC1 | -8.3% (inactive)
12 | Cc1cc(C)cc(OCC(=O)Nc2cccc(-c3nc4ncccc4o3)c2)c1 | -7.77% (inactive)
13 | Oc1ccc(-c2nc3cnccn3c2Nc2ccc3c(c2)OCCO3)cc1 | 2% (inactive)
14 | CCOC(=O)c1ccc(N2C(=O)CC(C3CCCO3)C2=O)cc1 (stereo not given) | 4.47% (inactive)
15 | CC(=O)N1CCc2cc(S(=O)(=O)Nc3ccccc3N3CCN(C)CC3)ccc21 | -7.73% (inactive)
16 | CC(=O)c1cccc(NC(=O)C2CCN(S(=O)(=O)c3ccc(F)cc3)CC2)c1 | -6.23% (inactive)
17 | CCc1nnc(NC(=O)CSc2nnc(Cc3cccn3C)n2C)s1 | 5.43% (inactive)
18 | CCNc1cc2oc(=O)c(CN3CCOCC3)c(C)c2cc1C | 4.16% (inactive)
19 | COc1ccc(N=C(N(C)C)P(=O)(N(C)C)N(C)C)cc1 | -5.46% (inactive)
20 | COC(=O)c1ccc2c(c1)N(C)CCS2 | -7.72% (inactive)

Row | SMILES | growth inhibition
21 | O=C(CSc1nnc(COc2ccccc2)o1)Nc1nccs1 | 6.56% (inactive)
22 | COC(=O)c1ccccc1NC(=O)Nc1nnc(N2CCCCC2C)s1 (stereo not given) | -8.82% (inactive)
23 | Cc1csc(NC(=O)CSc2nnc(Cn3c(=O)sc4ccccc43)n2-c2ccccc2)n1 | 0.38% (inactive)
24 | CC(C)(C)OC(=O)N1CCC(C(N)=O)CC1 | -1.93% (inactive)
25 | C=CCSc1nnc2c(n1)OC(c1cccnc1)Nc1ccccc1-2 (stereo not given) | 8.11% (inactive)
26 | CN(C)/C=N/c1c(C#N)cnn1-c1ccccc1 | -5.88% (inactive)
27 | COc1ccccc1CCNC(=O)c1cnn2c(C(F)F)cc(C)nc12 | -0.75% (inactive)
28 | COc1ccc(N2C(=O)CCC(C(=O)N3CCC(C(N)=O)CC3)C2c2ccc(F)cc2)cc1 (stereo not given) | -5.89% (inactive)
29 | O=C(c1cc(C2CC2)on1)N1CCOCC1 | -4.11% (inactive)
30 | Clc1ccc(-c2nnn(Cc3nc4ccccc4s3)n2)cc1 | -2.44% (inactive)
31 | CC(C)C(=O)Nc1ccc2c(c1)C(=O)N(CCC(=O)O)C2=O | -4.82% (inactive)
32 | COc1ccc(N(CC(=O)NCc2ccccc2OC)S(=O)(=O)c2c(C)nn(C)c2C)cc1 | -12.2% (inactive)
33 | O=C(c1cncc(Br)c1)N1CCN(c2ccc(N3CCOCC3)nn2)CC1 | -0.43% (inactive)
34 | CC1(C)CC(=O)C(C=NCCN2CCN(C(=O)CC3CCCC3)CC2)=C(O)C1 | -24.8% (inactive)
35 | COC(=O)c1c(N2C(=O)CCC2=O)sc2c1CCCC2 | -1.48% (inactive)
36 | CC1(C)Cc2ccccc2-c2nc(NCCCO)n(-c3ccccc3)c(=O)c21 | -18.3% (inactive)
37 | CN(Cc1ccccc1)c1nnc(N)s1 | 0.13% (inactive)
38 | CC(=O)Nc1ccc(-c2cc(NC(C)=O)n(-c3ccccc3)n2)cc1 | 2.46% (inactive)
39 | COc1ccc(C2C(C(=O)Nc3cc(C)on3)c3ccccc3C(=O)N2C)cc1OC (stereo not given) | -4.48% (inactive)
40 | CC(=O)Nc1ccc(S(=O)(=O)NCCc2cc3c(C)ccc(C)c3[nH]c2=O)cc1 | -10.1% (inactive)
